According to ChEMBL document CHEMBL3525963, “Tissue distribution and elimination of [14C]apixaban in rats” (Drug Metab Dispos, 2011):

Columns and labels:
Design in all cases: dose 5 mg/kg, dosed compound name [14C]-apixaban, route oral
Details in all cases: in vivo
[1] = tested on: Spleen; assay: Biodistribution in male Sprague-Dawley rat spleen at 5 mg/kg, po administered as single dose measured after 1 hr; assay type: ADME, organism-based
Summary of the method: (§1)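 [14C]apixaban (1.0 mg/mL, 20 μCi/mL) in 0.5% Tween 80 in Labrafil, given by oral gavage at 100 μCi/kg to male rats (225-252 g) fasted overnight through 4 h post-dose. One rat per time point. Carcasses frozen in hexane/dry ice and cut into 40 µm sagittal sections. QWBA read on phosphor plates against [14C]glucose standards, reported as µg eq/g. LLOQ 0.037 µg eq/g.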

[2] = tested on: Rattus norvegicus; assay: Biodistribution in male Sprague-Dawley rat pituitary gland at 5 mg/kg, po administered as single dose measured after 1 hr; assay type: ADME, organism-based
[3] = tested on: Rattus norvegicus; assay: Biodistribution in male Sprague-Dawley rat salivary gland at 5 mg/kg, po administered as single dose measured after 24 hrs; assay type: ADME, organism-based
[4] = tested on: Rattus norvegicus; assay: Biodistribution in male Sprague-Dawley rat kidney cortex at 5 mg/kg, po administered as single dose measured after 24 hrs; assay type: ADME, organism-based
[5] = tested on: Rattus norvegicus; assay: Biodistribution in fetal blood of pregnant Sprague-Dawley rat at 5 mg/kg, po administered as single dose measured after 1 hr; assay type: ADME, organism-based
Summary of the method: (§2)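 Pregnant rats, 270-319 g and fasted overnight, received [14C]apixaban by oral gavage at 100 μCi/kg in 0.5% Tween 80/Labrafil. One dam per time point was euthanized and frozen in hexane/dry ice. Fetal tissue radioactivity was measured by QWBA on 40 µm sagittal sections calibrated with [14C]glucose standards. Values are in µg eq/g, with LLOQ 0.037 μg eq/g.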

[6] = tested on: Rattus norvegicus; assay: Biodistribution in male Sprague-Dawley rat pituitary gland at 5 mg/kg, po administered as single dose measured after 0.5 hrs; assay type: ADME, organism-based
[7] = AUC (0 to t) in lactating Sprague-Dawley rat milk at 5 mg/kg, po administered as single dose; assay type: ADME, organism-based
Summary of the method: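 Fasted lactating SD rats received 5 mg/kg [14C]apixaban orally (formulation 5.0 mg/mL, 20 μCi/mL). Oxytocin was injected subcutaneously 15 min before collection, and 1 mL milk was taken under anesthesia by milking machine. Sampling was predose and at 0.5–24 h, 3 rats per time point. Plasma was obtained at 1300g for 10 min. Duplicate 50–100 µL aliquots were counted by LSC for 10 min. AUC was calculated in WinNonlin.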

[8] = tested on: Muscle tissue; assay: Biodistribution in female Sprague-Dawley rat muscle at 5 mg/kg, po administered as single dose measured after 1 hr; assay type: ADME, organism-based
Summary of the method: (§3)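 [¹⁴C]Apixaban given by oral gavage at 5 mg/kg (100 μCi/kg) in 0.5% Tween 80 in Labrafil (1.0 mg/mL dosing solution) to rats fasted overnight through 4 h post-dose. One rat per time point; carcass frozen in hexane/dry ice. Quantitative whole-body autoradiography used 40 µm sagittal sections and a phosphor imaging plate calibrated with [¹⁴C]glucose standards (0.001–6.5 μCi/g). Read-out in µg eq apixaban/g; LLOQ 0.037 μg eq/g.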

[9] = tested on: Harderian gland; assay: Biodistribution in female Sprague-Dawley rat harderian gland at 5 mg/kg, po administered as single dose measured after 1 hr; assay type: ADME, organism-based; summary of the method: as §3
[10] = tested on: Harderian gland; assay: Biodistribution in pregnant Sprague-Dawley rat harderian gland at 5 mg/kg, po administered as single dose measured after 4 hrs; assay type: ADME, organism-based
[11] = tested on: Rattus norvegicus; assay: Biodistribution in fetal kidney of pregnant Sprague-Dawley rat at 5 mg/kg, po administered as single dose measured after 1 hr; assay type: ADME, organism-based; summary of the method: as §2
[12] = tested on: Blood; assay: Cmax in male Sprague-Dawley rat blood at 5 mg/kg, po administered as single dose; assay type: ADME, organism-based
Summary of the method: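 Fasted male, female or pregnant SD rats received a single oral gavage of 5 mg/kg (100 μCi/kg) in 0.5% Tween 80/Labrafil. One rat was killed per time point, up to 168 h (48 h for pregnant). Blood was collected into K3EDTA. Blood radioactivity came from autoradiogram or LSC data, and Cmax was taken from the concentration-time profile.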

[13] = tested on: Blood; assay: Biodistribution in female Sprague-Dawley rat blood at 5 mg/kg, po administered as single dose measured after 4 hrs; assay type: ADME, organism-based; summary of the method: as §3
[14] = tested on: Rattus norvegicus; assay: Biodistribution in fetal brain of pregnant Sprague-Dawley rat at 5 mg/kg, po administered as single dose measured after 1 hr; assay type: ADME, organism-based
Summary of the method: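 Pregnant SD rats received a single oral gavage of [14C]apixaban at 5 mg/kg (100 μCi/kg; 1.0 mg/mL, 20 μCi/mL in 0.5% Tween 80/Labrafil) after fasting, one dam per time point. Frozen carcasses were cut into 40 µm sagittal sections and read by phosphor-imaging QWBA against [14C]glucose standards. Fetal tissue radioactivity is reported as µg eq/g, with LLOQ 0.037 µg eq/g.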

[15] = tested on: Brain; assay: Biodistribution in male Sprague-Dawley rat brain at 5 mg/kg, po administered as single dose measured after 0.5 hrs; assay type: ADME, organism-based
Summary of the method: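 Fasted male SD rats were dosed orally by gavage with a single 5 mg/kg (100 μCi/kg) dose of [14C]apixaban, formulated at 1.0 mg/mL and 20 μCi/mL in 0.5% Tween 80/Labrafil. One rat was euthanized per time point and the carcass frozen and sectioned at 40 µm. Brain was quantified by QWBA against [14C]glucose calibration standards, as µg eq/g (LLOQ 0.037 µg eq/g).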

[16] = tested on: Rattus norvegicus; assay: Biodistribution in pregnant Sprague-Dawley rat pituitary gland at 5 mg/kg, po administered as single dose measured after 8 hrs; assay type: ADME, organism-based
[17] = tested on: Thymus; assay: Biodistribution in pregnant Sprague-Dawley rat thymus at 5 mg/kg, po administered as single dose measured after 1 hr; assay type: ADME, organism-based
[18] = tested on: Muscle tissue; assay: Biodistribution in pregnant Sprague-Dawley rat muscle at 5 mg/kg, po administered as single dose measured after 4 hrs; assay type: ADME, organism-based
[19] = tested on: Harderian gland; assay: Biodistribution in male Sprague-Dawley rat harderian gland at 5 mg/kg, po administered as single dose measured after 1 hr; assay type: ADME, organism-based; summary of the method: as §3
[20] = tested on: Pancreas; assay: Biodistribution in female Sprague-Dawley rat pancreas at 5 mg/kg, po administered as single dose measured after 1 hr; assay type: ADME, organism-based; summary of the method: as §3
[21] = tested on: Heart; assay: Biodistribution in male Sprague-Dawley rat heart at 5 mg/kg, po administered as single dose measured after 4 hrs; assay type: ADME, organism-based; summary of the method: as §1
[22] = tested on: Harderian gland; assay: Biodistribution in male Sprague-Dawley rat harderian gland at 5 mg/kg, po administered as single dose measured after 4 hrs; assay type: ADME, organism-based; summary of the method: as §3
[23] = tested on: Spleen; assay: Biodistribution in female Sprague-Dawley rat spleen at 5 mg/kg, po administered as single dose measured after 4 hrs; assay type: ADME, organism-based; summary of the method: as §3
[24] = tested on: Rattus norvegicus; assay: Biodistribution in female Sprague-Dawley rat brown fat at 5 mg/kg, po administered as single dose measured after 8 hrs; assay type: ADME, organism-based, Brown adipose tissue
Summary of the method: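 [14C]apixaban (20 μCi/mL in dosing solution) in 0.5% Tween 80 in Labrafil given by oral gavage to fasted female rats, 206-213 g, at 100 μCi/kg. One rat per time point was euthanized and snap-frozen. Sagittal 40 µm whole-body sections were read by QWBA phosphor imaging against [14C]glucose standards. Results are in µg eq apixaban/g, with LLOQ 0.037 μg eq/g.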

COc1ccc(-n2nc(C(N)=O)c3c2C(=O)N(c2ccc(N4CCCC[14C]4=O)cc2)CC3)cc1
Radiolabel recovery [1]: 0.32 ugequiv/g
Radiolabel recovery [2]: 0.59 ugequiv/g
Radiolabel recovery [3]: < 0.037 ugequiv/g
Radiolabel recovery [4]: < 0.037 ugequiv/g
Radiolabel recovery [5]: 0.31 ugequiv/g
Radiolabel recovery [6]: 0.26 ugequiv/g
AUCt [7]: 103000 ngequiv.hr/g
Radiolabel recovery [8]: 0.27 ugequiv/g
Radiolabel recovery [9]: 0.64 ugequiv/g
Radiolabel recovery [10]: 1.1 ugequiv/g
Radiolabel recovery [11]: 0.2 ugequiv/g
Cmax [12]: 1180 ngequiv/g
Radiolabel recovery [13]: 0.35 ugequiv/g
Radiolabel recovery [14]: 0.05 ugequiv/g
Radiolabel recovery [15]: 0.05 ugequiv/g
Radiolabel recovery [16]: 0.19 ugequiv/g
Radiolabel recovery [17]: 0.58 ugequiv/g
Radiolabel recovery [18]: 0.5 ugequiv/g
Radiolabel recovery [19]: 0.69 ugequiv/g
Radiolabel recovery [20]: 0.62 ugequiv/g
Radiolabel recovery [21]: 0.45 ugequiv/g
Radiolabel recovery [22]: 0.42 ugequiv/g
Radiolabel recovery [23]: 0.45 ugequiv/g
Radiolabel recovery [24]: 0.17 ugequiv/g
